Hits are enriched below; roughly 2.8% of the tested compounds scored in any of these assays.
NPY1 pot ag = NPY-Y1 receptor potentiators or agonists, primary screen, cell-based | NPY-Y1 expressing cells, potentiator/agonist activation | Neuropeptide Y receptor type 1 (Homo sapiens), P25929 | AID 1304, 2008 | 0.37% of 220,000 active | activation, % at 3.6 µM; in the data active = activation above about 33%, passing the limit was not always enough;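 note: cells stimulated with NPY at EC10 then isoproterenol at EC100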
NPY2 pot ag = NPY-Y2 potentiators or agonists, primary screen, cell-based. Neuropeptide Y receptor type 2 (Homo sapiens), P49146. cells expressing NPY-Y2, potentiator/agonist read-out. activation, % at 3.6 µM. 0.45% of 220,000 active; in the data active = activation above about 27%;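 note: cells stimulated with NPY near EC25 plus isoproterenol at EC100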
EP2 antag = human EP2 receptor antagonists, primary screen, TR-FRET cAMP, C6 glioma cells; Prostaglandin E2 receptor EP2 subtype (Homo sapiens), P43116; C6 glioma cells expressing human EP2; cells stimulated with saturating PGE2; inhibition, % at 25 µM; 0.52% of 260,000 active; AID 1422, 2008;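 active = percent inhibition above 40 after rounding to a whole number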;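 note: rat C6 glioma host cells with rolipram phosphodiesterase inhibitor present; the protocol text gives 20 µM as final concentration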
Target sequence (P43116 whole entry, looked up): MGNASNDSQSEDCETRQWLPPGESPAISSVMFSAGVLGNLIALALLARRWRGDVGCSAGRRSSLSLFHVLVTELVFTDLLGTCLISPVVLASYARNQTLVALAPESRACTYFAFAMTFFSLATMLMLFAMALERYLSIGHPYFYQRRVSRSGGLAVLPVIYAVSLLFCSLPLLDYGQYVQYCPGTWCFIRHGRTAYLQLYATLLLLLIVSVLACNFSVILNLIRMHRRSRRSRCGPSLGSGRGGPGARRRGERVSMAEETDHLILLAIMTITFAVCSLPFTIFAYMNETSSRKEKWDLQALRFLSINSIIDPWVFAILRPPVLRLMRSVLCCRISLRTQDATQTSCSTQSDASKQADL
NPY-Y2 antag = NPY-Y2 receptor antagonists, primary screen, cell-based | Neuropeptide Y receptor type 2 (Homo sapiens), P49146 | NPY-Y2 expressing cells, antagonist mode | inhibition, % at 2.7 µM | 0.99% of 140,000 active; in the data active = inhibition above about 17%
NPY Y1 blocker = NPY-Y1 receptor antagonists, primary screen, cell-based. Neuropeptide Y receptor type 1 (Homo sapiens), P25929. HEK293-CNG Y1 cells, membrane potential fluorescence; NPY at EC95, then isoproterenol. inhibition, % at 3.6 µM. 1% of 200,000 active;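 active = inhibition above the campaign mean inhibition of all tested compounds plus 3 SD, cut at about 20% in these data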
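Test system – HEK293 Y1/CNG channel cell line · Also added – NPY agonist 25 nM, then isoproterenol 1 µM plus Ro 20-1724 25 µM · Compound dosing – one concentration, 3.6 µM, in 0.4% DMSO · Schedule – compound incubation 1 h at room temperature, readout 45 min post-stimulation · Technique – fluorescence, membrane potential probe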
EP2 modulator = EP2 receptor modulators, cAMP readout, primary screen, cell-based, HTRF cAMP, PGE2 stimulation | Prostaglandin E2 receptor EP2 subtype (Homo sapiens), P43116 | EP2-expressing cells, cAMP HTRF FRET, PGE2 co-stimulation | induction, % at 25 µM | 0.83% of 260,000 active | AID 940, 2007;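 active = compounds whose cAMP rise, as percent of the full-agonist control response, exceeds 60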;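 note: rat C6 glioma line stably carrying human EP2 under a CMV promoter; the protocol text gives 20 µM as final concentration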
Hits are given with their value.

Screening C=CC[n+]1ccc(/C=C2\C=Cc3cc(C)ccc3N2CC)c2ccccc21 returned NPY1 pot ag inactive, NPY2 pot ag 31, EP2 antag inactive, NPY Y1 blocker inactive and EP2 modulator inactive.
For O=C(c1nc2ccc([N+](=O)[O-])cc2[nH]c1=O)[C@@H](O)c1ccc2c(c1)OCO2 the results were EP2 antag 50 and EP2 modulator inactive.
`CCN1CCN(C(=O)c2cc(-c3ccc(Cl)cc3Cl)on2)CC1` gave EP2 antag inactive and EP2 modulator inactive.
Screening O=S(=O)(Cc1cc(Oc2ccccc2)nc(-c2ccccc2)n1)c1ccccc1 returned NPY1 pot ag inactive, NPY2 pot ag inactive, EP2 antag inactive, NPY-Y2 antag 21 and NPY Y1 blocker 22.
Screening COC(=O)C(O)[C@@H]1C2(C)C(=O)[C@@H](CC3=C4CC(=O)O[C@@H](c5ccoc5)[C@]4(C)CCC32)[C@H](OC(C)=O)C1(C)C (some centres not stated) returned EP2 antag inactive and EP2 modulator inactive.
CCc1cccc2c(C#N)cn(CC(=O)N3CCCCC3)c12 was read as EP2 antag inactive and EP2 modulator inactive.
`CCCn1c(=O)c(C(=O)NNC(=O)C(C)C)c(O)c2ccccc21` gave EP2 antag inactive and EP2 modulator inactive.
COc1ccccc1CN(Cc1cc2ccc(C)c(C)c2[nH]c1=O)C(=O)c1cccs1 was read as EP2 antag inactive and EP2 modulator inactive.
Cc1cccc(C)c1NC(=O)CN(C)CC(=O)Nc1ccccc1Oc1ccccc1 was read as NPY1 pot ag inactive, NPY2 pot ag inactive, EP2 antag inactive, NPY Y1 blocker 21.0 and EP2 modulator inactive.
`CCN1/C(=C/c2ccc3cc(OC)ccc3[n+]2CC)Sc2cc(C)ccc21` gave EP2 antag 64 and EP2 modulator inactive.
Cc1cc2cc(CN(Cc3ccccc3)C(=O)N(C)C)c3nnnn3c2cc1C was read as EP2 antag inactive and EP2 modulator inactive.
Screening Cc1csc2nc(CSc3nc4ccccc4o3)c(Br)n12 returned NPY1 pot ag inactive, NPY2 pot ag inactive, EP2 antag inactive, NPY-Y2 antag inactive, NPY Y1 blocker 23 and EP2 modulator inactive.
`Cc1cc(-c2ccccc2)n2ncc(-c3ccccc3)c2n1` gave NPY1 pot ag inactive, NPY2 pot ag inactive, EP2 antag inactive, NPY-Y2 antag inactive, NPY Y1 blocker inactive and EP2 modulator 62.5.
Screening CCC(C)(C)NC(=O)C(c1ccccc1)N(Cc1cccs1)C(=O)Cn1nnc2ccccc21 (configuration not stated) returned NPY1 pot ag inactive, NPY2 pot ag inactive, EP2 antag inactive, NPY-Y2 antag 133 and NPY Y1 blocker 136.
Cc1cc2cc(CN(Cc3ccc4c(c3)OCO4)Cc3nnnn3C3CCCC3)c(=O)[nH]c2cc1C was read as NPY1 pot ag inactive, NPY2 pot ag inactive, EP2 antag inactive, NPY-Y2 antag inactive, NPY Y1 blocker inactive and EP2 modulator 64.
COc1ccc(C)cc1NC(=O)c1sc2nc3cc4c(cc3cc2c1N)OCCO4 was read as EP2 antag inactive and EP2 modulator inactive.
For COCCSc1nnc(NC(=O)c2cc(-c3ccccc3)nc3ccccc23)s1 the results were EP2 antag inactive and EP2 modulator inactive.
N#CC1(Cc2ccc(Cl)cc2)c2ccccc2C=CN1C(=O)c1ccccc1 (configuration not stated) was read as NPY1 pot ag inactive, NPY2 pot ag inactive, EP2 antag inactive, NPY-Y2 antag inactive, NPY Y1 blocker inactive and EP2 modulator 63.
C[C@H](Oc1ccc(Oc2cnc3ccc(Cl)cc3n2)cc1)C(=O)O was read as EP2 antag 46.3 and EP2 modulator inactive.
Screening COc1cccc(C2=NN(C(=O)c3ccccc3)C(O)(C(F)(F)F)C2)c1 (configuration not stated) returned NPY1 pot ag inactive, NPY2 pot ag inactive, NPY-Y2 antag inactive, NPY Y1 blocker inactive and EP2 modulator 64.
COc1cccc(CNC(=O)CCl)c1 was read as NPY1 pot ag inactive, NPY2 pot ag inactive, EP2 antag inactive, NPY-Y2 antag inactive, NPY Y1 blocker inactive and EP2 modulator inactive.
CC(C)(C)c1ccc(OCCCNCc2ccccc2)cc1 was read as NPY1 pot ag inactive, NPY2 pot ag inactive, EP2 antag inactive, NPY-Y2 antag inactive, NPY Y1 blocker inactive and EP2 modulator inactive.
`Cc1ccc2c(CSc3nc4ccccc4c(=O)n3CCCO)cc(=O)oc2c1C` gave NPY1 pot ag inactive, NPY2 pot ag inactive, EP2 antag inactive, NPY-Y2 antag 28, NPY Y1 blocker 31 and EP2 modulator inactive.
Screening Cc1cc2c(cc1Cl)C(O)CC1(CCN(CC(O)c3ccc(Cl)cc3)CC1)O2 (configuration not stated) returned EP2 antag inactive and EP2 modulator inactive.
`CCOC(=O)C(Sc1nc2c(cc1C#N)CCCC2)C(C)=O` (configuration not stated) gave EP2 antag inactive and EP2 modulator inactive.
`CCOc1ccc2[nH]c(=O)c(CN(CCc3ccccc3)Cc3nnnn3C3CCCCC3)cc2c1` gave EP2 antag inactive and EP2 modulator 62.
For COc1ccc(Cc2nnc(NC(=O)CSc3ccc(C)cc3)s2)cc1OC the results were NPY1 pot ag inactive, NPY2 pot ag inactive, EP2 antag inactive, NPY-Y2 antag inactive, NPY Y1 blocker 22 and EP2 modulator inactive.
Screening CCCc1nc(=S)c2ccccc2[nH]1 returned EP2 antag inactive and EP2 modulator inactive.
Cc1cc2cc(C(c3nnnn3C(C)(C)C)N3CCN(Cc4ccccc4)CC3)c(=O)[nH]c2cc1C (configuration not stated) was read as EP2 antag 91 and EP2 modulator inactive.
For CCC(c1nnnn1C1CCCCC1)N(Cc1ccco1)Cc1cc2c(C)ccc(C)c2[nH]c1=O (configuration not stated) the results were EP2 antag inactive and EP2 modulator 76.
CCOc1ccccc1NC(=O)CSc1nc(C)nc2sc(C)c(C)c12 was read as EP2 antag inactive and EP2 modulator 73.
For O=C(Nc1sc2c(c1C(=O)O)CCCC2)c1cccs1 the results were NPY1 pot ag inactive, NPY2 pot ag inactive, EP2 antag inactive, NPY-Y2 antag inactive, NPY Y1 blocker inactive and EP2 modulator inactive.
For CCOC(=O)C1=C(N)OC2=C(C(=O)CC(C)(C)C2)C1c1ccc(C)s1 (configuration not stated) the results were NPY1 pot ag inactive, NPY2 pot ag inactive, EP2 antag inactive, NPY Y1 blocker inactive and EP2 modulator inactive.

High-throughput results (PubChem)
